# System: Fibroblast
# Assay: Multiplex assay against human fibroblast
# Assay type: toxicity, cell-based
# Outline: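 Live cells were stained at seeding with Hoechst33342, BioTracker Green Microtubule Cytoskeleton Dye, MitoTracker Red and Annexin V Alexa Fluor 680, then imaged on a CQ1 microscope at 37°C and 5% CO2 after compound addition. CellPathfinder machine-learning gating split cells into Hoechst high-intensity objects or normal cells. Normal cells were split into healthy, pyknosed or fragmented nuclei, and pyknosed cells into mitotic or apoptotic. Tubulin, mitochondrial-mass and membrane-permeability phenotypes are per cents of healthy-nucleus cells.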
# [1] = 12 h, 1 µM, compound concentration 1 uM, replicate 1
# [2] = 12 h, 1 µM, compound concentration 1 uM, replicate 2
# [3] = 12 h, 10 µM, compound concentration 10 uM, replicate 1
# [4] = 12 h, 10 µM, compound concentration 10 uM, replicate 2
# [5] = 24 h, 1 µM, compound concentration 1 uM, replicate 1
# [6] = 24 h, 1 µM, compound concentration 1 uM, replicate 2
# [7] = 24 h, 10 µM, compound concentration 10 uM, replicate 1
# [8] = 24 h, 10 µM, compound concentration 10 uM, replicate 2
# [9] = 48 h, 1 µM, compound concentration 1 uM, replicate 1
# [10] = 48 h, 1 µM, compound concentration 1 uM, replicate 2
# [11] = 48 h, 10 µM, compound concentration 10 uM, replicate 1
# [12] = 48 h, 10 µM, compound concentration 10 uM, replicate 2
compound,measurement,setting,value
CC(C)Oc1ccccc1C(=O)Nc1ccccc1C(=O)Nc1cccc(S(=O)(=O)C(F)(F)F)c1,Population Apoptotic (%),[1],75%
same,Population Fragmented Nuclei (%),[1],23%
same,Population Healthy Nuclei (%),[1],49%
same,Population Hoechst High Intensity Objects (%),[1],14%
same,Population Membrane Permeable-Phenotype (%),[1],16%
same,Population Mitochondria Different-Phenotype (%),[1],22%
same,Population Mitotic Cells (%),[1],25%
same,Population Normal (%),[1],85%
same,Population Pyknosed Nuclei (%),[1],26%
same,Population Tubulin-Different-Phenotype (%),[1],62%
same,Total Cell Count,[1],158
same,Population Apoptotic (%),[2],33%
same,Population Fragmented Nuclei (%),[2],20%
same,Population Healthy Nuclei (%),[2],74%
same,Population Hoechst High Intensity Objects (%),[2],5%
same,Population Membrane Permeable-Phenotype (%),[2],10%
same,Population Mitochondria Different-Phenotype (%),[2],45%
same,Population Mitotic Cells (%),[2],66%
same,Population Normal (%),[2],94%
same,Population Pyknosed Nuclei (%),[2],6%
same,Population Tubulin-Different-Phenotype (%),[2],37%
same,Total Cell Count,[2],62
same,Population Apoptotic (%),[3],61%
same,Population Fragmented Nuclei (%),[3],39%
same,Population Healthy Nuclei (%),[3],34%
same,Population Hoechst High Intensity Objects (%),[3],11%
same,Population Membrane Permeable-Phenotype (%),[3],35%
same,Population Mitochondria Different-Phenotype (%),[3],47%
same,Population Mitotic Cells (%),[3],38%
same,Population Normal (%),[3],88%
same,Population Pyknosed Nuclei (%),[3],25%
same,Population Tubulin-Different-Phenotype (%),[3],23%
same,Total Cell Count,[3],137
same,Population Apoptotic (%),[4],90%
same,Population Fragmented Nuclei (%),[4],17%
same,Population Healthy Nuclei (%),[4],71%
same,Population Hoechst High Intensity Objects (%),[4],4%
same,Population Membrane Permeable-Phenotype (%),[4],97%
same,Population Mitochondria Different-Phenotype (%),[4],92%
same,Population Mitotic Cells (%),[4],10%
same,Population Normal (%),[4],96%
same,Population Pyknosed Nuclei (%),[4],10%
same,Population Tubulin-Different-Phenotype (%),[4],100%
same,Total Cell Count,[4],53
same,Population Apoptotic (%),[5],61%
same,Population Fragmented Nuclei (%),[5],25%
same,Population Healthy Nuclei (%),[5],51%
same,Population Hoechst High Intensity Objects (%),[5],11%
same,Population Membrane Permeable-Phenotype (%),[5],10%
same,Population Mitochondria Different-Phenotype (%),[5],22%
same,Population Mitotic Cells (%),[5],38%
same,Population Normal (%),[5],88%
same,Population Pyknosed Nuclei (%),[5],22%
same,Population Tubulin-Different-Phenotype (%),[5],65%
same,Total Cell Count,[5],168
same,Population Apoptotic (%),[6],33%
same,Population Fragmented Nuclei (%),[6],21%
same,Population Healthy Nuclei (%),[6],66%
same,Population Hoechst High Intensity Objects (%),[6],7%
same,Population Membrane Permeable-Phenotype (%),[6],11%
same,Population Mitochondria Different-Phenotype (%),[6],58%
same,Population Mitotic Cells (%),[6],66%
same,Population Normal (%),[6],92%
same,Population Pyknosed Nuclei (%),[6],11%
same,Population Tubulin-Different-Phenotype (%),[6],35%
same,Total Cell Count,[6],57
same,Population Apoptotic (%),[7],79%
same,Population Fragmented Nuclei (%),[7],40%
same,Population Healthy Nuclei (%),[7],37%
same,Population Hoechst High Intensity Objects (%),[7],12%
same,Population Membrane Permeable-Phenotype (%),[7],21%
same,Population Mitochondria Different-Phenotype (%),[7],71%
same,Population Mitotic Cells (%),[7],20%
same,Population Normal (%),[7],87%
same,Population Pyknosed Nuclei (%),[7],21%
same,Population Tubulin-Different-Phenotype (%),[7],23%
same,Total Cell Count,[7],127
same,Population Apoptotic (%),[8],100%
same,Population Fragmented Nuclei (%),[8],17%
same,Population Healthy Nuclei (%),[8],56%
same,Population Hoechst High Intensity Objects (%),[8],11%
same,Population Membrane Permeable-Phenotype (%),[8],91%
same,Population Mitochondria Different-Phenotype (%),[8],94%
same,Population Mitotic Cells (%),[8],0%
same,Population Normal (%),[8],88%
same,Population Pyknosed Nuclei (%),[8],27%
same,Population Tubulin-Different-Phenotype (%),[8],98%
same,Total Cell Count,[8],55
same,Population Apoptotic (%),[9],70%
same,Population Fragmented Nuclei (%),[9],30%
same,Population Healthy Nuclei (%),[9],57%
same,Population Hoechst High Intensity Objects (%),[9],14%
same,Population Membrane Permeable-Phenotype (%),[9],14%
same,Population Mitochondria Different-Phenotype (%),[9],13%
same,Population Mitotic Cells (%),[9],29%
same,Population Normal (%),[9],85%
same,Population Pyknosed Nuclei (%),[9],12%
same,Population Tubulin-Different-Phenotype (%),[9],49%
same,Total Cell Count,[9],163
same,Population Apoptotic (%),[10],60%
same,Population Fragmented Nuclei (%),[10],29%
same,Population Healthy Nuclei (%),[10],67%
same,Population Hoechst High Intensity Objects (%),[10],7%
same,Population Membrane Permeable-Phenotype (%),[10],4%
same,Population Mitochondria Different-Phenotype (%),[10],1%
same,Population Mitotic Cells (%),[10],40%
same,Population Normal (%),[10],92%
same,Population Pyknosed Nuclei (%),[10],3%
same,Population Tubulin-Different-Phenotype (%),[10],55%
same,Total Cell Count,[10],154
same,Population Apoptotic (%),[11],78%
same,Population Fragmented Nuclei (%),[11],69%
same,Population Healthy Nuclei (%),[11],24%
same,Population Hoechst High Intensity Objects (%),[11],10%
same,Population Membrane Permeable-Phenotype (%),[11],14%
same,Population Mitochondria Different-Phenotype (%),[11],46%
same,Population Mitotic Cells (%),[11],21%
same,Population Normal (%),[11],89%
same,Population Pyknosed Nuclei (%),[11],6%
same,Population Tubulin-Different-Phenotype (%),[11],48%
same,Total Cell Count,[11],232
same,Population Apoptotic (%),[12],50%
same,Population Fragmented Nuclei (%),[12],66%
same,Population Healthy Nuclei (%),[12],29%
same,Population Hoechst High Intensity Objects (%),[12],9%
same,Population Membrane Permeable-Phenotype (%),[12],21%
same,Population Mitochondria Different-Phenotype (%),[12],65%
same,Population Mitotic Cells (%),[12],50%
same,Population Normal (%),[12],90%
same,Population Pyknosed Nuclei (%),[12],3%
same,Population Tubulin-Different-Phenotype (%),[12],55%
same,Total Cell Count,[12],175
COc1cc(Nc2nccc(-c3cnn4nc(OC)ccc34)n2)cc(C(F)(F)F)c1,Population Apoptotic (%),[1],42%
same,Population Fragmented Nuclei (%),[1],22%
same,Population Healthy Nuclei (%),[1],47%
same,Population Hoechst High Intensity Objects (%),[1],21%
same,Population Membrane Permeable-Phenotype (%),[1],25%
same,Population Mitochondria Different-Phenotype (%),[1],6%
same,Population Mitotic Cells (%),[1],57%
same,Population Normal (%),[1],78%
same,Population Pyknosed Nuclei (%),[1],30%
same,Population Tubulin-Different-Phenotype (%),[1],43%
same,Total Cell Count,[1],87
same,Population Apoptotic (%),[2],50%
same,Population Fragmented Nuclei (%),[2],8%
same,Population Healthy Nuclei (%),[2],86%
same,Population Hoechst High Intensity Objects (%),[2],3%
same,Population Membrane Permeable-Phenotype (%),[2],2%
same,Population Mitochondria Different-Phenotype (%),[2],16%
same,Population Mitotic Cells (%),[2],50%
same,Population Normal (%),[2],96%
same,Population Pyknosed Nuclei (%),[2],5%
same,Population Tubulin-Different-Phenotype (%),[2],16%
same,Total Cell Count,[2],44
same,Population Apoptotic (%),[3],57%
same,Population Fragmented Nuclei (%),[3],66%
same,Population Healthy Nuclei (%),[3],15%
same,Population Hoechst High Intensity Objects (%),[3],48%
same,Population Membrane Permeable-Phenotype (%),[3],13%
same,Population Mitochondria Different-Phenotype (%),[3],13%
same,Population Mitotic Cells (%),[3],42%
same,Population Normal (%),[3],51%
same,Population Pyknosed Nuclei (%),[3],17%
same,Population Tubulin-Different-Phenotype (%),[3],47%
same,Total Cell Count,[3],283
same,Population Apoptotic (%),[4],33%
same,Population Fragmented Nuclei (%),[4],27%
same,Population Healthy Nuclei (%),[4],61%
same,Population Hoechst High Intensity Objects (%),[4],34%
same,Population Membrane Permeable-Phenotype (%),[4],3%
same,Population Mitochondria Different-Phenotype (%),[4],6%
same,Population Mitotic Cells (%),[4],66%
same,Population Normal (%),[4],65%
same,Population Pyknosed Nuclei (%),[4],11%
same,Population Tubulin-Different-Phenotype (%),[4],15%
same,Total Cell Count,[4],82
same,Population Apoptotic (%),[5],75%
same,Population Fragmented Nuclei (%),[5],22%
same,Population Healthy Nuclei (%),[5],50%
same,Population Hoechst High Intensity Objects (%),[5],19%
same,Population Membrane Permeable-Phenotype (%),[5],8%
same,Population Mitochondria Different-Phenotype (%),[5],10%
same,Population Mitotic Cells (%),[5],25%
same,Population Normal (%),[5],80%
same,Population Pyknosed Nuclei (%),[5],27%
same,Population Tubulin-Different-Phenotype (%),[5],32%
same,Total Cell Count,[5],92
same,Population Apoptotic (%),[6],45%
same,Population Fragmented Nuclei (%),[6],10%
same,Population Healthy Nuclei (%),[6],77%
same,Population Hoechst High Intensity Objects (%),[6],2%
same,Population Membrane Permeable-Phenotype (%),[6],4%
same,Population Mitotic Cells (%),[6],54%
same,Population Normal (%),[6],97%
same,Population Pyknosed Nuclei (%),[6],12%
same,Population Tubulin-Different-Phenotype (%),[6],19%
same,Total Cell Count,[6],43
same,Population Apoptotic (%),[7],46%
same,Population Fragmented Nuclei (%),[7],57%
same,Population Healthy Nuclei (%),[7],21%
same,Population Hoechst High Intensity Objects (%),[7],54%
same,Population Membrane Permeable-Phenotype (%),[7],23%
same,Population Mitochondria Different-Phenotype (%),[7],11%
same,Population Mitotic Cells (%),[7],53%
same,Population Normal (%),[7],45%
same,Population Pyknosed Nuclei (%),[7],21%
same,Population Tubulin-Different-Phenotype (%),[7],42%
same,Total Cell Count,[7],273
same,Population Apoptotic (%),[8],50%
same,Population Fragmented Nuclei (%),[8],26%
same,Population Healthy Nuclei (%),[8],56%
same,Population Hoechst High Intensity Objects (%),[8],29%
same,Population Membrane Permeable-Phenotype (%),[8],0%
same,Population Mitochondria Different-Phenotype (%),[8],23%
same,Population Mitotic Cells (%),[8],50%
same,Population Normal (%),[8],70%
same,Population Pyknosed Nuclei (%),[8],17%
same,Population Tubulin-Different-Phenotype (%),[8],11%
same,Total Cell Count,[8],90
same,Population Apoptotic (%),[9],64%
same,Population Fragmented Nuclei (%),[9],32%
same,Population Healthy Nuclei (%),[9],50%
same,Population Hoechst High Intensity Objects (%),[9],11%
same,Population Mitochondria Different-Phenotype (%),[9],0%
same,Population Mitotic Cells (%),[9],35%
same,Population Normal (%),[9],88%
same,Population Pyknosed Nuclei (%),[9],17%
same,Population Tubulin-Different-Phenotype (%),[9],21%
same,Total Cell Count,[9],92
same,Population Apoptotic (%),[10],66%
same,Population Fragmented Nuclei (%),[10],39%
same,Population Healthy Nuclei (%),[10],56%
same,Population Hoechst High Intensity Objects (%),[10],10%
same,Population Membrane Permeable-Phenotype (%),[10],17%
same,Population Mitochondria Different-Phenotype (%),[10],4%
same,Population Mitotic Cells (%),[10],33%
same,Population Normal (%),[10],89%
same,Population Pyknosed Nuclei (%),[10],4%
same,Population Tubulin-Different-Phenotype (%),[10],29%
same,Total Cell Count,[10],82
same,Population Apoptotic (%),[11],69%
same,Population Fragmented Nuclei (%),[11],69%
same,Population Healthy Nuclei (%),[11],21%
same,Population Hoechst High Intensity Objects (%),[11],51%
same,Population Membrane Permeable-Phenotype (%),[11],10%
same,Population Mitochondria Different-Phenotype (%),[11],6%
same,Population Mitotic Cells (%),[11],30%
same,Population Normal (%),[11],48%
same,Population Pyknosed Nuclei (%),[11],9%
same,Population Tubulin-Different-Phenotype (%),[11],56%
same,Total Cell Count,[11],291
same,Population Apoptotic (%),[12],50%
same,Population Fragmented Nuclei (%),[12],39%
same,Population Healthy Nuclei (%),[12],59%
same,Population Hoechst High Intensity Objects (%),[12],26%
same,Population Membrane Permeable-Phenotype (%),[12],4%
same,Population Mitochondria Different-Phenotype (%),[12],8%
same,Population Mitotic Cells (%),[12],50%
same,Population Normal (%),[12],73%
same,Population Pyknosed Nuclei (%),[12],1%
same,Population Tubulin-Different-Phenotype (%),[12],40%
same,Total Cell Count,[12],205
